Reference: ChEMBL document CHEMBL5661979, “Pharmacological inhibition of BMK1 suppresses tumor growth through promyelocytic leukemia protein” (Cancer Cell, 2010)

Columns and labels:
[1] = biological target: Ribosomal protein S6 kinase alpha-6 (Homo sapiens) (UniProt Q9UK32); test: Inhibition of C-terminal RPS6KA6 kinase domain (unknown origin) assessed as remaining activity at 10 uM by ATP-competition binding assay relative to control
eIF-2-alpha kinase GCN2 [2] = biological target: T1, eIF-2-alpha kinase GCN2 (Homo sapiens, UniProt Q9P2K8); test: Inhibition of GCN2 in human HeLa cells lysate pre incubated for 15 mins followed by ATP acyl phosphate probe addition and measured after 10 mins by LC-MS/MS analysis; type: subcellular
[3] = biological target: Ribosomal protein S6 kinase beta-1 (Homo sapiens, UniProt P23443); test: Inhibition of P70S6K in human HeLa cells lysate pre incubated for 15 mins followed by ATP acyl phosphate probe addition and measured after 10 mins by LC-MS/MS analysis; type: subcellular
[4] = biological target: 5'-AMP-activated protein kinase catalytic subunit alpha-1 (Homo sapiens, UniProt Q13131); test: Inhibition of AMPKalpha1 in human HeLa cells lysate pre incubated for 15 mins followed by ADP acyl phosphate probe addition and measured after 10 mins by LC-MS/MS analysis; type: subcellular
Outline: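 HeLa cell lysates (5 mg/mL total protein) were preincubated with inhibitor at 0, 0.8, 2, 10 or 50 μM for 15 min. ATP or ADP acylphosphate probe was then added (5 μM final) for 10 min, and reactions were stopped with urea. Up to four fragment ions per kinase probe-peptide were quantified by targeted MS. % inhibition was taken relative to untreated lysate. Run in duplicate.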

[5] = biological target: Cyclin-dependent kinase 1 (Homo sapiens, UniProt P06493); test: Inhibition of CDC2 in human HeLa cells lysate pre incubated for 15 mins followed by ADP acyl phosphate probe addition and measured after 10 mins by LC-MS/MS analysis; type: subcellular
Outline: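 KiNativ profiling in HeLa lysate (5 mg/mL total protein). Lysate incubated 15 min with inhibitor at 50, 10, 2, 0.8 or 0 μM. ATP or ADP acylphosphate probe then added (5 μM final) and reacted 10 min. Reaction stopped with urea and analysed by targeted MS, using up to four fragment ions per kinase peptide-probe conjugate. % inhibition taken against untreated lysate. Run in duplicate.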

[6] = biological target: Inhibitor of nuclear factor kappa-B kinase subunit beta (Homo sapiens, UniProt O14920); test: Inhibition of IKKB in human HeLa cells lysate pre incubated for 15 mins followed by ADP acyl phosphate probe addition and measured after 10 mins by LC-MS/MS analysis; type: subcellular
[7] = Inhibition of MSK1/2 in human HeLa cells lysate pre incubated for 15 mins followed by ADP acyl phosphate probe addition and measured after 10 mins by LC-MS/MS analysis; type: subcellular
[8] = biological target: PAN2-PAN3 deadenylation complex subunit PAN3 (Homo sapiens, UniProt Q58A45); test: Inhibition of PAN3 in human HeLa cells lysate pre incubated for 15 mins followed by ADP acyl phosphate probe addition and measured after 10 mins by LC-MS/MS analysis; type: subcellular
[9] = biological target: T2, Serine/threonine-protein kinase Sgk3 (Homo sapiens, UniProt Q96BR1); test: Inhibition of SGK3 in human HeLa cells lysate pre incubated for 15 mins followed by ADP acyl phosphate probe addition and measured after 10 mins by LC-MS/MS analysis; type: subcellular
T2 sequence (Q96BR1 whole entry): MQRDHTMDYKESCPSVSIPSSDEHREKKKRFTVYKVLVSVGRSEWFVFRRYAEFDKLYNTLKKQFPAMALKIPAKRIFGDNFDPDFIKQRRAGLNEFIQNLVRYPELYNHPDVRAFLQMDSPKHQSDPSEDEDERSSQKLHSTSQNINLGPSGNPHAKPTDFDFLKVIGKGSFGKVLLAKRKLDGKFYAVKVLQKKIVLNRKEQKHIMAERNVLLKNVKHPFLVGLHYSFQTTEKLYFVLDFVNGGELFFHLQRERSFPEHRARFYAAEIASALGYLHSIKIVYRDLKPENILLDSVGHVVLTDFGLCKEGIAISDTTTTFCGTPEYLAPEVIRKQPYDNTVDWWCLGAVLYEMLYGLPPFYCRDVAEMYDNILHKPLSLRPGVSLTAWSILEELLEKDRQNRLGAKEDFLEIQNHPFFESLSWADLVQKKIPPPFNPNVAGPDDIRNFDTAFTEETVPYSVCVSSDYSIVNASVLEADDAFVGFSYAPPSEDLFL

[10] = biological target: T3, Dual specificity mitogen-activated protein kinase kinase 4 (Homo sapiens) (UniProt P45985); test: Inhibition of MAP2K4 in human HeLa cells lysate at 50 uM pre incubated for 15 mins followed by ADP acyl phosphate probe addition and measured after 10 mins by LC-MS/MS analysis relative to control; type: subcellular; conditions: time 25.0 min
T3 sequence (whole entry): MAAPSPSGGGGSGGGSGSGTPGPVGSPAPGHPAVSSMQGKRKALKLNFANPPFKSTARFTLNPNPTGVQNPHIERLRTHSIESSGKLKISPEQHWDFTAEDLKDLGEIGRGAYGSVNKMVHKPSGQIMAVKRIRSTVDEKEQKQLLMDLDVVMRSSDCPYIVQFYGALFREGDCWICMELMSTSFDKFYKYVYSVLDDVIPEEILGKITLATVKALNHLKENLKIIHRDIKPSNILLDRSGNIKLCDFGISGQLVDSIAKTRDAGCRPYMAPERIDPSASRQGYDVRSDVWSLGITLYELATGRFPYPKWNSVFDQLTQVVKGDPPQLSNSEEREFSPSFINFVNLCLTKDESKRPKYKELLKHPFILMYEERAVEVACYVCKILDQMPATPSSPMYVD

[11] = biological target: Mitogen-activated protein kinase 3 (Homo sapiens, UniProt P27361); test: Inhibition of ERK1 in human HeLa cells lysate at 10 uM pre incubated for 15 mins followed by ADP acyl phosphate probe addition and measured after 10 mins by LC-MS/MS analysis relative to control; type: subcellular; conditions: time 25.0 min
[12] = biological target: Ribosomal protein S6 kinase beta-2 (Homo sapiens, UniProt Q9UBS0); test: Inhibition of P70S6KB in human HeLa cells lysate at 50 uM pre incubated for 15 mins followed by ATP acyl phosphate probe addition and measured after 10 mins by LC-MS/MS analysis relative to control; type: subcellular; conditions: time 25.0 min
eIF-2-alpha kinase GCN2 [13] = biological target: T1, eIF-2-alpha kinase GCN2; test: Inhibition of GCN2 in human HeLa cells lysate at 10 uM pre incubated for 15 mins followed by ATP acyl phosphate probe addition and measured after 10 mins by LC-MS/MS analysis relative to control; type: subcellular; conditions: time 25.0 min
[14] = Inhibition of SRC/FYN/YES in human HeLa cells lysate at 10 uM pre incubated for 15 mins followed by ATP acyl phosphate probe addition and measured after 10 mins by LC-MS/MS analysis relative to control; conditions: 25 min, condition cancer
[15] = biological target: Tyrosine-protein kinase Lyn (Homo sapiens, UniProt P07948); test: Inhibition of LYN in human HeLa cells lysate at 2 uM pre incubated for 15 mins followed by ATP acyl phosphate probe addition and measured after 10 mins by LC-MS/MS analysis relative to control; type: subcellular; conditions: time 25.0 min

T1 sequence (Q9P2K8 whole entry): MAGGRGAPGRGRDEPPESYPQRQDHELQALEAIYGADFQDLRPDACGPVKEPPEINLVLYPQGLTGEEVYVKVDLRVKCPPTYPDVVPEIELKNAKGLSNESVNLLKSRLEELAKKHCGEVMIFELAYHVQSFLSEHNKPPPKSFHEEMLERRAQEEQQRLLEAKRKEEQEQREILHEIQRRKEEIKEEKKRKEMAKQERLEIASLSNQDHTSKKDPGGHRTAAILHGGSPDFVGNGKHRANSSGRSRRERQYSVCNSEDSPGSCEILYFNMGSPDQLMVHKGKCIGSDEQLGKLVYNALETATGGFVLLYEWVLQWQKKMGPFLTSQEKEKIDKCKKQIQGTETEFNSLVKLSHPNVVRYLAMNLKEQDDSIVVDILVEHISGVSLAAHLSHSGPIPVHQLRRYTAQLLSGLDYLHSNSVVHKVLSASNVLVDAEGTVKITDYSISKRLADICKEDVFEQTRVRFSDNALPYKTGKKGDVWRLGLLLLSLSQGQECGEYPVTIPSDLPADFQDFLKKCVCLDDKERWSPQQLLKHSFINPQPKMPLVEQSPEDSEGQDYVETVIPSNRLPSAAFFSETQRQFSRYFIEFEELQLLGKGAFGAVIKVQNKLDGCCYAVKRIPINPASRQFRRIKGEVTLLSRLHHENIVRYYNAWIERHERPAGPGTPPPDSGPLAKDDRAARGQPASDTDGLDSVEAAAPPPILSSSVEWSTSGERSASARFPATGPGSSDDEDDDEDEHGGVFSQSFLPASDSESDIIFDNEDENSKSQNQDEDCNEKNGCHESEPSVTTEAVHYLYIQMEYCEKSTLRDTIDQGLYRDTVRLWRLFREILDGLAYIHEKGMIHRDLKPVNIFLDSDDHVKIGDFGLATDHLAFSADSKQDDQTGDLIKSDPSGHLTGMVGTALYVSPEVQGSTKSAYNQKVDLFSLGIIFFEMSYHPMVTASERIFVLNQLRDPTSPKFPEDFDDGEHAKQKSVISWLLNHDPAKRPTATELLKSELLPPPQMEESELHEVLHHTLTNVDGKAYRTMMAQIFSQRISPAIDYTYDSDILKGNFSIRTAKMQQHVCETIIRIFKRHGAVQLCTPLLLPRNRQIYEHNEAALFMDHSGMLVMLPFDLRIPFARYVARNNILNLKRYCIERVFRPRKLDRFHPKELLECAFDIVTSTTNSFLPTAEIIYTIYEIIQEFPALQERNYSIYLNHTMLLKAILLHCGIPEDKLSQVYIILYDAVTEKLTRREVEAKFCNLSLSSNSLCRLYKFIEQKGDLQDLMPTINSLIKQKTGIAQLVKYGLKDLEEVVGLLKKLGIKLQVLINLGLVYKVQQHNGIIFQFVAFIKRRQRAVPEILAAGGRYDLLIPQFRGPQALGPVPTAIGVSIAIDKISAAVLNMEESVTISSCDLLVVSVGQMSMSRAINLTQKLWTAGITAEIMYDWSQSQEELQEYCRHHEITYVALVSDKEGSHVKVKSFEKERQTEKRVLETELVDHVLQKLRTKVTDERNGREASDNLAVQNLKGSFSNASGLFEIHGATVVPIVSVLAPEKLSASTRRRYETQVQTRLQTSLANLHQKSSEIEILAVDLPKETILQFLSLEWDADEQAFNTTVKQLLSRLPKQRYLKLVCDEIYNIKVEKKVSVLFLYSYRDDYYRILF
Chain of Inhibitor of nuclear factor kappa-B kinase subunit beta (O14920 whole entry): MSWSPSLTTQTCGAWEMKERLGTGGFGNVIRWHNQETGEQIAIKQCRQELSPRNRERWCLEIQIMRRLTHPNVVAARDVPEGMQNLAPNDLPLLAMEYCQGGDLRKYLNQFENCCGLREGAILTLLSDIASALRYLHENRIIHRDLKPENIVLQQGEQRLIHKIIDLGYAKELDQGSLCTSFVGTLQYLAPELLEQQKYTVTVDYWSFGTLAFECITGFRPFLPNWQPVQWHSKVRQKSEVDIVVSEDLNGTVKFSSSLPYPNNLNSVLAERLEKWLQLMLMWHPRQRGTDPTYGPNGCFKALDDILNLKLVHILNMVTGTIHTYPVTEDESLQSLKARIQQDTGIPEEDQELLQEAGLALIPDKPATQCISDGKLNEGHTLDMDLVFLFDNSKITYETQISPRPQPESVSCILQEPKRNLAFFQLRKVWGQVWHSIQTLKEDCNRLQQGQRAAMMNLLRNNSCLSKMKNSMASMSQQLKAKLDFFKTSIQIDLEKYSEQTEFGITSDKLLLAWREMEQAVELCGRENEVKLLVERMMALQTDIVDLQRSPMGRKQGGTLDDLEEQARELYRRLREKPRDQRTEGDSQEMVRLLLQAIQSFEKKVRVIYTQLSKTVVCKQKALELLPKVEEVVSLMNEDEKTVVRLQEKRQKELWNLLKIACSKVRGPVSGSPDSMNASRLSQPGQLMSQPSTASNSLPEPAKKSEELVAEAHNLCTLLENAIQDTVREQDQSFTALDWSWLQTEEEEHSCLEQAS
Chain of Mitogen-activated protein kinase 3 (P27361 whole entry): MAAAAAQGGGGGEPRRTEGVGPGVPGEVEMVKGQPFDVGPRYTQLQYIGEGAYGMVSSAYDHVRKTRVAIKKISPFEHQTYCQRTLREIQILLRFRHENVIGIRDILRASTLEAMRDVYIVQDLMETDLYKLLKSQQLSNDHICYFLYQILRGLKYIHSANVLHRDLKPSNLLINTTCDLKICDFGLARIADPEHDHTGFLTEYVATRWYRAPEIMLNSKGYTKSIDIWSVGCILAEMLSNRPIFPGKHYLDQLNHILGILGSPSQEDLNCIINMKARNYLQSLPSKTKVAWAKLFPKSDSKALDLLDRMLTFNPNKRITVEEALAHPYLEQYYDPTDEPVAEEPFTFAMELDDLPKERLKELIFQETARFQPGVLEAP
Chain of Ribosomal protein S6 kinase beta-2 (Q9UBS0 whole entry): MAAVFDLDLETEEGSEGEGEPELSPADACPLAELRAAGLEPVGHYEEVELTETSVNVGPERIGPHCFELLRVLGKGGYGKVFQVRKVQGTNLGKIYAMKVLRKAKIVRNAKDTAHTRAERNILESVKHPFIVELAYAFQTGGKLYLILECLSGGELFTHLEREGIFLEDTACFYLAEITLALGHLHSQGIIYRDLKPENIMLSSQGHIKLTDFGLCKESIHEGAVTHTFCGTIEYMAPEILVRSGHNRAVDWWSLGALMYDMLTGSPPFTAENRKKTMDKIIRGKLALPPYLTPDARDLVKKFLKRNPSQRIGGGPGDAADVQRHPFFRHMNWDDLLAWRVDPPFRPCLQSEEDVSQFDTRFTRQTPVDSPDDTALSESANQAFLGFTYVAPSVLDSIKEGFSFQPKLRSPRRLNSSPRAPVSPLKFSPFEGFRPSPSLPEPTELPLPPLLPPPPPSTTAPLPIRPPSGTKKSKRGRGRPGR
Chain of Cyclin-dependent kinase 1 (P06493 whole entry, the tested form may be a part): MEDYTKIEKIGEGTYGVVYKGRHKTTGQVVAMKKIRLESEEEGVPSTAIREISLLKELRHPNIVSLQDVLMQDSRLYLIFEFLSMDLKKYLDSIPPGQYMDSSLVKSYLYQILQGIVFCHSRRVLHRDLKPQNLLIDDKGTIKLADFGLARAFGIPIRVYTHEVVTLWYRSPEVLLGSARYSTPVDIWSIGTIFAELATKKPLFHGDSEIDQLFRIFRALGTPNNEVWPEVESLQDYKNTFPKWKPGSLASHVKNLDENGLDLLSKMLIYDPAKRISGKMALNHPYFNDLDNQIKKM
Chain of Ribosomal protein S6 kinase beta-1 (P23443 whole entry): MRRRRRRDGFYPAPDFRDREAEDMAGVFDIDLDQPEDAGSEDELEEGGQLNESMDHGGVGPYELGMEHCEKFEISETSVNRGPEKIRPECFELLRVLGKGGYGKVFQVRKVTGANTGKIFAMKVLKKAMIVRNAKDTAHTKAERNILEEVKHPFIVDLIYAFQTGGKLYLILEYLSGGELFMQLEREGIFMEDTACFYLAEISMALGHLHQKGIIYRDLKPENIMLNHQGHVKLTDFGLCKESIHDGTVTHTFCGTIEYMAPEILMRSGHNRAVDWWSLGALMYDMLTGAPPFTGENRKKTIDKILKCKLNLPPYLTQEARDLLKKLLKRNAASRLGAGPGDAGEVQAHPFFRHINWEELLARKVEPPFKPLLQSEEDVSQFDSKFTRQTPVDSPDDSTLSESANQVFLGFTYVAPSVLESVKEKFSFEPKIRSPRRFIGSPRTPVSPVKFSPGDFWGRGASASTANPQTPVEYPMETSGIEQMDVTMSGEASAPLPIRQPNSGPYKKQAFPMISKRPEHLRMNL
Chain of 5'-AMP-activated protein kinase catalytic subunit alpha-1 (Q13131 whole entry, the tested form may be a part): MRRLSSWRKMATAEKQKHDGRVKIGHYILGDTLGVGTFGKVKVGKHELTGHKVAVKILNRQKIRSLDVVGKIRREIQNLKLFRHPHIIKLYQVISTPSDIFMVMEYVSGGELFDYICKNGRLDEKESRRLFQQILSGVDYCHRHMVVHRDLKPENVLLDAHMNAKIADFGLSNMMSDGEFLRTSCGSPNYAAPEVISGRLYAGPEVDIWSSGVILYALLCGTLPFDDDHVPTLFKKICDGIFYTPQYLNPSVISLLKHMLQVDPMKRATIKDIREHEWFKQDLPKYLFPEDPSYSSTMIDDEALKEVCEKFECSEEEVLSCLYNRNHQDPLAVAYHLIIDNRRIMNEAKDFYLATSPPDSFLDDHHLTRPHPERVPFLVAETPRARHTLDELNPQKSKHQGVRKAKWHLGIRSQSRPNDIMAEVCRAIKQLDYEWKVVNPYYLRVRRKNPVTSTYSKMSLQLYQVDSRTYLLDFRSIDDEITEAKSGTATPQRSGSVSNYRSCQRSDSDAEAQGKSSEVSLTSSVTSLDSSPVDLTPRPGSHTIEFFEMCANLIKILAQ

Work on `CCOc1cc(N2CCC(O)CC2)ccc1Nc1ncc2c(n1)N(C)c1ccccc1C(=O)N2C` yielded an Activity [1] of 31%, an IC50 (eIF-2-alpha kinase GCN2 [2]) greater than 50 µM and an IC50 [3] greater than 50 µM. For the same molecule, the IC50 [4] was greater than 50 µM, the IC50 [5] was greater than 50 µM and the IC50 [6] was greater than 50 µM. The IC50 [7] was greater than 50 µM, the IC50 [8] was greater than 50 µM and the IC50 [9] was greater than 50 µM. The inhibition [10] was 3.1%, the inhibition [11] was -3.9% and the inhibition [12] was 3%. The inhibition (eIF-2-alpha kinase GCN2 [13]) was -0.6%, the inhibition at 10 µM [14] was -68.3% and the inhibition [15] was -6.3%.
